This is a sample that favours compounds with a hit; in the whole collection about 2.4% have one here.
S100A4 MyoIIA – blocks human S100A4 binding to myosin IIA peptide | S100A4/TAMRA-MyoIIA peptide fluorescence polarization | AID 652163 | inhibition, % at 10.7 µM | hit rate 0.14% among 360,000;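 active = mean inhibition of at least 70% across replicates, with every replicate also reaching that level; inconclusive = mean inhibition reaches 70% but some replicates fall short; inactive = mean inhibition below 70%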
Target sequence (P26447 whole entry, looked up): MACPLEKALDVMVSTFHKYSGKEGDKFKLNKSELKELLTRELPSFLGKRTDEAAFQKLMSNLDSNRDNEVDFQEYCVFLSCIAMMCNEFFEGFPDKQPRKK
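assay system = human S100A4 monomer with TAMRA-labelled myosin IIA peptide | also added = labelled myosin peptide probe, 5 nM | incubation = 5 min between mix addition and reading | control set = DMSO and TFP controls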
PGC1a acetyl inh – lowers PGC1a acetylation signal in U2OS cells; AlphaScreen anti-acetyl-lysine; with virally co-expressed GCN5 acetyltransferase; AID 651687; inhibition, % at 15.6 µM; hit rate 0.17% among 350,000;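 active = every replicate shows inhibition of at least 40%; inconclusive = mean inhibition at least 40% but some replicate below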;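 also: 0% = neutral control wells and 100% = positive control wells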
Ecoli rRNA inh – selective bacterial rRNA inhibition in E. coli; AID 720706; hit rate 1.6% among 350,000; E. coli WT GFP vs humanized-ribosome RFP mutants, fluorescence, 24 h; hits give low values; DMSO median 0, no signal -100; GFP signal change (wild-type ribosome), % (no concentration beside the values);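 active = significant combined selectivity score with lowered wild-type GFP, culture density cut under 30%, mutant RFP and density less affected; inactive = any of these conditions unmet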
CASP6 VEID inh – caspase-6 (human) enzyme inhibition; hit rate 0.53% among 350,000; inhibition, % at 12.5 µM; P55212; purified caspase-6, Z-VEID-R110 cleavage fluorescence;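 active = mean inhibition across replicates at least about 35%, with every replicate also reaching that limit, limit read from the data; inconclusive = only one of the two criteria met; inactive = neither criterion met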;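 also: 0% = median of neutral control wells and 100% = no fluorescence left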
Target sequence (P55212 24-179 limits assumed): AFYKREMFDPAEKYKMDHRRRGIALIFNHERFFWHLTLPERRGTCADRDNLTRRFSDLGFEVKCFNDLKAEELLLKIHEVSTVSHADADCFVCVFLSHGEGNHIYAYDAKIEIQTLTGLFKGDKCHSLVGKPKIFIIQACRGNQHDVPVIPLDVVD
Target sequence (P55212 194-293 limits assumed): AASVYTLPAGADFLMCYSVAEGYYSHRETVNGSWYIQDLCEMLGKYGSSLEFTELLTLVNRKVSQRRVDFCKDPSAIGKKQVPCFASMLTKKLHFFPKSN
ERAP1 HTS inh – blocks human ERAP1 aminopeptidase activity | recombinant ERAP1, Leu-AMC fluorescence, 60 min | Q9NZ08 | inhibition, % at 10.7 µM | hit rate 0.15% among 340,000;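 active = mean replicate inhibition of at least 30%, or all replicates individually reaching that 30% level; inactive = mean below 30% and not every replicate reaching it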;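 also: 0% = neutral control wells and 100% = L-leucinethiol positive control wells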
ARNT-TACC3 inh – disrupts binding between human ARNT and TACC3. AlphaScreen His-ARNT PAS-B/GST-TACC3 binding, luminescence; TACC3 fragment carries E629A point mutation. inhibition, % at 9.99 µM. hit rate 0.66% among 390,000. AID 623870;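 active = mean inhibition of replicates at least 50% and at least half of replicates each reaching 50%; inconclusive = half or more replicates reach 50% but mean below 50%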;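 also: 0% = complete ARNT plus TACC3 wells and 100% = ARNT alone without TACC3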
AID977621 – growth inhibition of wild-type GFP E. coli, dose response, H69 mutant RFP, cherry-pick | E. coli wild-type GFP strain growth, fluorescence, 24 h | 1,900 tested, under 10 active | activity change, negative = inhibition at 50 µM | shares compounds with Ecoli rRNA inh | AID 977621;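 active = Wild-type ribosome reporter drop at least double the humanized mutant ribosome reporter drop, growth loss under a set limit; inconclusive = no clear call, values can overlap the other calls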;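 also: wild-type GFP and H69 mutant RFP strains grown together 50/50 in each well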
AID977628 – growth of wild-type and h24-humanized E. coli strains – h24 mutant RFP vs wild-type GFP, cherry-pick, dose response. shares compounds with Ecoli rRNA inh. activity change, negative = inhibition at 50 µM. E. coli WT GFP strain growth, fluorescence, 24 h. 1,900 tested, under 10 active. AID 977628;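 active = compound lowering the normal-ribosome reporter at least twice as much as the humanized-ribosome reporter, growth loss under a set limit; inconclusive = no clear call, values can overlap the other calls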;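 also: wild-type GFP and h24 humanized RFP strains co-cultured 1 to 1 per well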
An asterisk follows results filed as active; ? = inconclusive; / = no result shown.

SMILES | S100A4 MyoIIA | PGC1a acetyl inh | Ecoli rRNA inh | CASP6 VEID inh | ERAP1 HTS inh | ARNT-TACC3 inh | AID977621 | AID977628
Cc1ccc(C(=O)c2ccccc2C(=O)OCC(=O)NC(C)(C)C)cc1 | 3.4 | 0.4 | -19.6* | -4.7 | -5.8 | 5.0 | -21.5 | /
CN(C)S(=O)(=O)c1cccc(NC(=O)c2cc([N+](=O)[O-])ccc2N2CCCCC2)c1 | 40.7 | 1.2 | -10.0 | 1.9 | 3.1 | 3.8 | / | /
CCCN(C)C[C@@H]1Oc2cc(C3=CCCCC3)ccc2S(=O)(=O)N([C@@H](C)CO)C[C@@H]1C | -12.8 | -13.4 | 1.5 | 0.9 | -2.9 | 0.6 | / | /
COc1cc(-c2cc3nc(NCCc4ccncc4)ccn3n2)cc(OC)c1OC | -3.0 | 0.0 | -18.5* | 0.0 | 2.7 | / | / | ?
Cc1ccc(NC(=O)c2ccc([N+](=O)[O-])s2)cc1S(=O)(=O)N1CCOCC1 | -2.8 | -33.3 | -40.0* | 0.3 | -0.9 | -3.8 | ? | -11.6
CC(=O)C1C(c2ccccc2Cl)NC(=O)NC1(O)C(F)(F)F (stereo not drawn) | -5.2 | 3.9 | 7.2 | -1.3 | -4.1 | 5.9 | / | /
COc1ccccc1C(=O)COC(=O)c1cccs1 | 3.8 | 6.3 | -23.9* | 10.9 | -0.1 | -18.6 | -25.2 | -17.9
COC(=O)c1cc2c(c3c4cc(F)ccc4n(S(=O)(=O)c4cccc(C)c4)c13)C(=O)N(Cc1ccco1)C2 | -4.2 | / | -16.9* | 1.6 | -3.0 | / | -19 | -9.79
CC1(C)CC(N2CCCC2)=CC(=[N+]2CCCCC2)C1 | -2.5 | / | -2.4 | -1.1 | 15.3 | -15.0 | / | /
Nc1ccccc1S(N)(=O)=O | -6.4 | 9.2 | / | -2.6 | 1.9 | 3.4 | / | /
C=CCN(CC(O)c1cccc([N+](=O)[O-])c1)C(C)CCc1ccccc1 (stereo not drawn) | 3.7 | 6.0 | -20.6* | 0.4 | / | 11.5 | ? | /
CCn1cc(CCC(=O)NCCc2ccccc2)c2ccccc21 | -5.6 | -11.3 | -19.3* | 3.2 | 3.1 | -1.1 | -7.97 | ?
Cc1ccc(C(C)(C)C)c(OCCCn2ccnc2)c1 | 5.1 | -12.8 | -57.3 | 0.0 | 0.9 | -15.7 | / | /
COc1ccc(Nc2nc(NCCO)nc(N3CCCC3)n2)cc1 | -0.7 | / | -16.1* | 1.8 | -3.1 | 1.0 | -12.7 | ?
O=C(C[n+]1cc(-c2ccc(Cl)cc2)n2c1CCC2)N1c2ccccc2Sc2ccccc21 | / | / | / | / | / | 20.7 | / | /
Nc1ccc(C(=O)OCCc2ccccc2)cc1 | -0.6 | 10.6 | -30.4* | -1.0 | -2.9 | -1.7 | -8.98 | -4.72
COc1ccc(Br)c(-c2nc(CS(=O)(=O)c3ccc(F)cc3)no2)c1 | -2.6 | -26.7 | -26.6* | -2.7 | -3.1 | / | / | -7.55
O=C(Nc1ccc(C(F)(F)F)cc1)C1CCN(c2cnccn2)CC1 | -4.1 | 2.4 | -31.0* | -5.8 | -0.7 | 4.4 | -3.79 | -2.58
N#C[C@@H]1[C@H](c2ccccc2)[C@@H](CO)N1C(=O)Cc1ccccn1 | 2.5 | 3.2 | -2.4 | 2.1 | -1.3 | -6.9 | / | /
Nc1ccccc1Nc1ccc([N+](=O)[O-])cc1[N+](=O)[O-] | -3.6 | / | -24.4* | -0.7 | 1.6 | 16.7 | -16.9 | -18.7
O=C(C[C@H]1CC[C@H]2[C@@H](COC[C@H](O)CN2CCc2ccccc2)O1)NCCCN1CCOCC1 | 6.8 | 1.1 | -9.0 | -31.4 | 0.5 | -0.8 | / | /
CCCCn1c(N)c(N(CC(C)C)C(=O)c2cc(-c3ccc(OC)c(OC)c3)nc3ccccc23)c(=O)[nH]c1=O | -3.8 | / | -1.1 | 3.4 | 1.0 | -1.0 | / | /
COc1ccc(N2C(=O)C3C(c4ccc(C(=O)O)cc4)NC(Cc4ccccc4)(C(=O)O)C3C2=O)c([N+](=O)[O-])c1 (stereo not drawn) | 0.9 | / | -19.3* | 3.2 | 9.8 | -0.1 | 3.75 | 3.85
COc1ccc(C(=O)Nc2nc3ccc(OC)cc3s2)cc1 | -8.1 | / | -31.6* | -1.3 | -0.7 | 11.7 | / | ?
COC(=O)c1c(C)oc(C)c1S(=O)(=O)NC(c1ccccc1)c1ccccc1 | -2.1 | -14.1 | -34.8* | 0.7 | 3.5 | -9.5 | -21 | /
SMILES | S100A4 MyoIIA | PGC1a acetyl inh | Ecoli rRNA inh | CASP6 VEID inh | ERAP1 HTS inh | ARNT-TACC3 inh | AID977621 | AID977628
O=C(C[C@@H]1CC[C@@H](NC(=O)C2CC2)[C@@H](CO)O1)Nc1nccs1 | 3.0 | 0.2 | 4.9 | 1.9 | -1.6 | 13.8 | / | /
O=C(CN1CCOCC1)N[C@@H]1CC[C@H](CCNC(=O)C2CCCC2)O[C@@H]1CO | -3.4 | -4.8 | 6.4 | -1.3 | 0.5 | / | / | /
Cc1noc(C)c1S(=O)(=O)Nc1ccc2c(c1)C(=O)N([C@@H](C)CO)C[C@H](C)[C@H](CN(C)Cc1ccncc1)OCCCC[C@@H](C)O2 | -8.2 | 7.8 | 2.9 | -0.3 | -6.3 | -2.9 | / | /
COCCNC(=O)C[C@H]1C[C@H]2c3cc(NC(=O)Nc4ccccc4)ccc3O[C@H]2[C@@H](CO)O1 | 5.1 | 0.8 | 3.0 | -2.9 | -1.1 | -4.8 | / | /
O=C(CCCOc1ccccc1)NCCc1nc2ccccc2[nH]1 | -2.3 | -2.1 | -19.1* | 0.2 | 3.3 | -5.8 | / | 6.37
COC(C(=O)Nc1ccnn1C1CCN(Cc2ccc(Cl)s2)CC1)c1ccccc1 (stereo not drawn) | 6.5 | 10.3 | -22.1* | -3.6 | 1.5 | -1.3 | -4.78 | -9.8
Cc1ccc(S(=O)(=O)Nc2ccc3c(c2)C(=O)N([C@@H](C)CO)C[C@H](C)[C@H](CN(C)Cc2ccc(Oc4ccccc4)cc2)O3)cc1 | / | / | -0.9 | / | / | / | / | /
C[C@H](CO)N1C[C@H](C)[C@H](CN(C)Cc2ccccc2)OCCCC[C@H](C)Oc2ccc(NC(=O)NC3CCCCC3)cc2C1=O | -16.8 | 9.7 | -5.2 | -2.7 | -0.5 | 3.9 | / | /
CC(C(=O)Nc1nc2ccccc2s1)n1cc([N+](=O)[O-])cn1 (stereo not drawn) | -1.9 | / | -18.4* | 1.1 | 2.3 | -1.3 | -18 | /
CC(C)CNC(=O)c1cccc(NC(=O)C(C)Oc2ccccc2)c1 (stereo not drawn) | -2.7 | 4.9 | -24.2* | 0.6 | -0.3 | / | -15.6 | -11.9
CC(=O)OC(COc1cccc(C)c1)Cn1cnc2ccccc21 (stereo not drawn) | -0.6 | -8.1 | -36.8* | -0.3 | 0.9 | 23.4 | -14.4 | ?
C/C=C/c1ccc([C@@H]2[C@@H](CO)N(C(=O)CN(C)C)C23CN(C(=O)C2CCOCC2)C3)cc1 | -5.4 | 7.4 | 2.3 | -0.6 | -0.6 | / | / | /
CCN(C(=O)COC(=O)CN1C(=O)c2ccccc2C1=O)c1ccccc1 | -5.7 | 13.0 | 4.9 | -4.3 | -7.0 | -1.2 | / | /
CCC(=O)N1C[C@@H](C)[C@@H](OC)CN(C)C(=O)c2cc(NC(=O)NC3CCCC3)ccc2OC[C@@H]1C | / | / | 1.8 | / | / | / | / | /
C[C@@H]1CCCCO[C@H](CN(C)S(=O)(=O)c2cccs2)[C@H](C)CN([C@@H](C)CO)C(=O)c2cc(NS(C)(=O)=O)ccc2O1 | -117.4 | -2.7 | -2.8 | 0.5 | -4.1 | -2.3 | / | /
Cc1cc2oc(=O)cc(-c3ccccc3)c2c(C)c1-c1ccc(CO)cc1 | -0.1 | -3.3 | -31.0 | -2.3 | / | 3.2 | / | /

Bioassay records (PubChem BioAssay)
